The structures appear in SMILES notation.

In data set [1] the test system is Rattus norvegicus. Nature of the data set: Anticonvulsant activity in Wistar albino rat assessed as protection against maximal electroshock-induced electroconvulsive seizures at 10 mg/kg, po pretreated for 1 hr followed by maximal electroshock challenge relative to control. Format: functional. In short, it runs like this:
(§1)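 Adult male Wistar rats (150–250 g), six per group, dosed orally 10 mg/kg as suspension in 0.5% sodium carboxymethylcellulose; vehicle control. After 1 h, maximal electroshock of 150 mA for 0.2 s was given via corneal electrodes. Duration of hind limb extension was recorded, and its abolition or reduction was taken as the anticonvulsant index. Values are mean ± SEM, n = 6, analysed by one-way ANOVA with Dunnett's test.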

Data set [2] concerns Rattus norvegicus. The data set can be described thus: Anticonvulsant activity in Wistar albino rat assessed as protection against maximal electroshock-induced seizures by measuring duration of limb extension at 10 mg/kg, po pretreated for 1 hr followed by maximal electroshock challenge (reference value: 16 +/- 1 secs). In kind it is functional. In short, it runs like this: as §1
(In general: In the maximal electroshock model the usual endpoint is tonic extension of the hind limbs.)

The subject of data set [3] is Rattus norvegicus. Nature of the data set: Anticonvulsant activity in Wistar albino rat assessed as protection against […] at 10 mg/kg, po pretreated for 1 hr followed by pentylenetetrazole challenge measured over 300 secs relative to control. In kind it is functional.
The subject of data set [4] is Rattus norvegicus. The data set can be described thus: Anticonvulsant activity in Wistar albino rat assessed as protection against subcutaneous pentylenetetrazole-induced seizures by measuring latency period at 10 mg/kg, po pretreated for 1 hr followed by pentylenetetrazole challenge measured over 300 secs (reference value: 72 +/- 2 secs). In kind it is functional.

A further data set relates to Mus musculus. The data set can be described thus: Toxicity in Swiss albino mouse up to 100 mg/kg, po measured over 7 days. Format: organism-based. Details: dose 100 mg/kg, route oral. As to conditions: in vivo, 168 h. In short, it runs like this:
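Acute oral toxicity followed OECD-425. Swiss albino mice (18–20 g), 5 per group, were dosed orally at different levels and observed for death over seven days.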

Data set [5] relates to Rattus norvegicus. Nature of the data set: Anticonvulsant activity in Wistar albino rat assessed as protection against subcutaneous pentylenetetrazole-induced mortality at 30 mg/kg, po pretreated for 1 hr followed by pentylenetetrazole challenge relative to control. In kind it is functional.
The subject of data set [6] is Rattus norvegicus. The data set can be described thus: Anticonvulsant activity in Wistar albino rat assessed as protection against maximal electroshock-induced electroconvulsive seizures at 30 mg/kg, po pretreated for 1 hr followed by maximal electroshock challenge relative to control. In kind it is functional.
For data set [7], the system named is Rattus norvegicus. The data set can be described thus: Anticonvulsant activity in Wistar albino rat assessed as protection against maximal electroshock-induced seizures by measuring duration of limb extension at 30 mg/kg, po pretreated for 1 hr followed by maximal electroshock challenge (reference value: 16 +/- 1 secs). Format: functional.
Data set [8] relates to Rattus norvegicus. The data set can be described thus: Anticonvulsant activity in Wistar albino rat assessed as protection against subcutaneous pentylenetetrazole-induced seizures by measuring latency period at 30 mg/kg, po pretreated for 1 hr followed by pentylenetetrazole challenge measured over 300 secs (reference value: 72 +/- 2 secs). In kind it is functional.
The test system of data set [9] is Rattus norvegicus. The data set can be described thus: Anticonvulsant activity in Wistar albino rat assessed as protection against subcutaneous pentylenetetrazole-induced mortality at 5 mg/kg, ip pretreated for 1 hr followed by pentylenetetrazole challenge measured over 300 secs relative to control. Format: functional. As to conditions: sc.
Data set [10] concerns Rattus norvegicus. The data set can be described thus: Anticonvulsant activity in Wistar albino rat assessed as protection against subcutaneous pentylenetetrazole-induced seizures by measuring latency period at 5 mg/kg, ip pretreated for 1 hr followed by pentylenetetrazole challenge measured over 300 secs (reference value: 72 +/- 2 secs). In kind it is functional.

`CCOC(=O)C1=C(C)N(C(C(=O)OCC)C(=O)OCC)C(C)=C(C(=O)OCC)C1/C=C/c1ccc([N+](=O)[O-])cc1`: the Activity in the data set on Rattus norvegicus [1] is recorded as 50%; in the data set on Mus musculus, “Non-toxic”. For the same compound, the Time in the data set on Rattus norvegicus [2] is 8 s; in the data set on Rattus norvegicus [4] it was above 300 s. For the same compound, in the data set on Rattus norvegicus [3], the mortality at 10 mg/kg amounted to 0%.
On the same counts, the results for `CCOC(=O)C(C(=O)OCC)N1C(C)=C(C(=O)OC)C(c2ccccc2[N+](=O)[O-])C(C(=O)OC)=C1C` are 39.6%, “Non-toxic”, 10 s, 295 s and 0%.
For `CCOC(=O)C1=C(C)N(C(C(=O)OCC)C(=O)OCC)C(C)=C(C(=O)OCC)C1c1ccccc1` the same measures were 16.6%, “Non-toxic”, 13 s, 283 s and 0%.
With `COC(=O)C1=C(C)NC(C)=C(C(=O)OC)C1c1ccccc1[N+](=O)[O-]` [NIFEDIPINE], in the data set on Rattus norvegicus [5], the mortality at 30 mg/kg turned out to be 33.3%. For the same compound, in the data set on Rattus norvegicus [6], the Activity came to 56.8%. Besides, the Time was 7 s in the data set with Rattus norvegicus [7] and 215 s in the data set on Rattus norvegicus [8].
`CCOC(=O)C1=C(C)N(C(C(=O)OCC)C(=O)OCC)C(C)=C(C(=O)OCC)C1Cc1ccccc1`: the Activity with Rattus norvegicus [1] is reported as 10.4%; in the data set on Mus musculus it was “Non-toxic”. Further, the Time in the data set with Rattus norvegicus [2] was 14 s; with Rattus norvegicus [4] it was 265 s. Further, the mortality at 10 mg/kg in the data set with Rattus norvegicus [3] turned out to be 66.6%.
Turning to `CCOC(=O)C(C(=O)OCC)N1C(C)=C(C(=O)OC)C(/C=C/c2ccccc2)C(C(=O)OC)=C1C`, the values for the Activity in the data set on Rattus norvegicus [1] and in the data set with Mus musculus were 41.6% and “Non-toxic”, respectively. Moreover, the Time with Rattus norvegicus [2] is reported as 9 s; in the data set on Rattus norvegicus [4], 268 s. Also, in the data set with Rattus norvegicus [3], the mortality at 10 mg/kg was determined as 100%.
Turning to `CCOC(=O)C(C(=O)OCC)N1C(C)=C(C(=O)OC)C(c2ccccc2)C(C(=O)OC)=C1C`, the Activity in the data set with Rattus norvegicus [1] is on record as 25%; in the data set with Mus musculus, “Non-toxic”. In addition, the figures for the Time in the data set on Rattus norvegicus [2] and in the data set on Rattus norvegicus [4] were 12 s and above 300 s, respectively. Also, the mortality at 10 mg/kg in the data set with Rattus norvegicus [3] was 33.3%.
For `CCOC(=O)C1=C(C)N(C(C(=O)OCC)C(=O)OCC)C(C)=C(C(=O)OCC)C1`, the Activity with Rattus norvegicus [1] is reported as 41.6%; with Mus musculus, “Non-toxic”. Further, the Time was determined as 9 s in the data set on Rattus norvegicus [2] and 192 s in the data set on Rattus norvegicus [4]. Also, in the data set with Rattus norvegicus [3], the mortality at 10 mg/kg amounted to 0%.
For `CCOC(=O)C1=C(C)N(C(C(=O)OCC)C(=O)OCC)C(C)=C(C(=O)OCC)C1c1ccccc1[N+](=O)[O-]`, the Activity with Rattus norvegicus [1] is 22.9%; in the data set with Mus musculus, “Non-toxic”. Besides, the values for the Time in the data set on Rattus norvegicus [2] and in the data set on Rattus norvegicus [4] were 12 s and 230 s, respectively. Also, in the data set on Rattus norvegicus [3], the mortality at 10 mg/kg amounted to 0%.
Turning to `CN1C(=O)CN=C(c2ccccc2)c2cc(Cl)ccc21` [DIAZEPAM], the mortality at 5 mg/kg in the data set with Rattus norvegicus [9] was found to be 66.6%. In the data set on Rattus norvegicus [10], the Time is reported as 266 s.
With `CCOC(=O)C(C(=O)OCC)N1C(C)=C(C(=O)OC)C(CCc2ccccc2)C(C(=O)OC)=C1C`, the Activity in the data set on Rattus norvegicus [1] was 20.8%; with Mus musculus, “Non-toxic”. The Time was 13 s with Rattus norvegicus [2] and above 300 s in the data set on Rattus norvegicus [4]. Moreover, in the data set with Rattus norvegicus [3], the mortality at 10 mg/kg was determined as 66.6%.
For `CCOC(=O)C1=C(C)N(C(C(=O)OCC)C(=O)OCC)C(C)=C(C(=O)OCC)C1CCc1ccccc1` the same measures were 8.3%, “Non-toxic”, 15 s, 246 s and 33.3%.
For the compound `CCOC(=O)C1=C(C)N(C(C(=O)OCC)C(=O)OCC)C(C)=C(C(=O)OCC)C1/C=C/c1ccccc1`, the Activity is reported as 22.9% in the data set with Rattus norvegicus [1] and “Non-toxic” with Mus musculus. Also, the Time was 12 s in the data set on Rattus norvegicus [2] and above 300 s in the data set on Rattus norvegicus [4]. Further, the mortality at 10 mg/kg in the data set on Rattus norvegicus [3] was 0%.
For `CCOC(=O)C(C(=O)OCC)N1C(C)=C(C(=O)OC)CC(C(=O)OC)=C1C` the same measures were 14.5%, “Non-toxic”, 13 s, 126 s and 0%.
As to `O=C1NC(=O)C(c2ccccc2)(c2ccccc2)N1` [PHENYTOIN], in the data set on Rattus norvegicus [6], the Activity is reported as 62.5%. The Time in the data set on Rattus norvegicus [7] is listed as 6 s.
In the case of `CCOC(=O)C(C(=O)OCC)N1C(C)=C(C(=O)OC)C(Cc2ccccc2)C(C(=O)OC)=C1C`, the Activity with Rattus norvegicus [1] is recorded as 14.5%; in the data set on Mus musculus it was “Non-toxic”. Moreover, the Time in the data set on Rattus norvegicus [2] stood at 14 s; with Rattus norvegicus [4], 285 s. Moreover, the mortality at 10 mg/kg in the data set on Rattus norvegicus [3] was 33.3%.
Consider `CCOC(=O)C(C(=O)OCC)N1C(C)=C(C(=O)OC)C(/C=C/c2ccc([N+](=O)[O-])cc2)C(C(=O)OC)=C1C`, for which the Activity in the data set on Rattus norvegicus [1] was 52.1%; in the data set on Mus musculus it was “Non-toxic”. Also, the figures for the Time in the data set on Rattus norvegicus [2] and in the data set with Rattus norvegicus [4] were 7 s and above 300 s, respectively. The mortality at 10 mg/kg in the data set on Rattus norvegicus [3] turned out to be 0%.

Usually mortality stands for the share of the test organisms that died.

Values taken from ChEMBL document CHEMBL3112441, “Synthesis, anticonvulsant activity and molecular properties prediction of dialkyl 1-(di(ethoxycarbonyl)methyl)-2,6-dimethyl-4-substituted-1,4-dihydropyridine-3,5-dicarboxylates” (Eur J Med Chem, 2014).
